Assays:
Escherichia coli = experiment: Antibacterial activity against Escherichia coli at 50 uL/well by well diffusion assay; format: functional
Procedure, shortened: (§1)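 Bauer-type diffusion assay. Test compounds were at 2% in DMSO. The read-out was the diameter (mm) of the inhibition zone, with chloramphenicol as the reference agent.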

Micrococcus luteus = experiment: Antibacterial activity against Micrococcus luteus at 50 uL/well by well diffusion assay; format: functional; procedure, shortened: as §1
Trichophyton rubrum = experiment: Antifungal activity against Trichophyton rubrum at 50 uL/well by well diffusion assay; format: functional
Procedure, shortened: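 Agar discs (10 mm) carrying spores and hyphae were shaken in sterile distilled water. 1 mL of the spore suspension was plated and mixed with 15 mL molten SDA, then left to set. Compounds were at 2% in DMSO, applied per Bauer's diffusion method. The read-out was the inhibition zone (mm).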

Aspergillus niger = experiment: Antifungal activity against Aspergillus niger at 2% by disc diffusion assay
Fusarium oxysporum = experiment: Antifungal activity against Fusarium oxysporum at 2% by disc diffusion assay
Aspergillus flavus = experiment: Antifungal activity against Aspergillus flavus at 2% by disc diffusion assay
Geotrichum candidum = experiment: Antifungal activity against Geotrichum candidum at 2% by disc diffusion assay
Candida albicans = experiment: Antifungal activity against Candida albicans at 200 ug/disc by disc diffusion assay
[1] = test system: Scopulariopsis brevicaulis; experiment: Antifungal activity against Scopulariopsis brevicaulis at 2% by disc diffusion assay
Bacillus cereus = experiment: Antibacterial activity against Bacillus cereus at 200 ug/disc by disc diffusion assay
Serratia marcescens = experiment: Antibacterial activity against Serratia marcescens at 200 ug/disc by disc diffusion assay
Staphylococcus aureus = experiment: Antibacterial activity against Staphylococcus aureus at 200 ug/disc by disc diffusion assay
Pseudomonas aeruginosa = experiment: Antibacterial activity against Pseudomonas aeruginosa at 200 ug/disc by disc diffusion assay

SMILES: CCOC(=O)CSc1c(C#N)c2c(c3nncn13)CCCC2
- diameter of the inhibition zone (DIZ) (Escherichia coli): 0 mm
- diameter of the inhibition zone (DIZ) (Micrococcus luteus): 10 mm
- diameter of the inhibition zone (DIZ) (Trichophyton rubrum): 0 mm
- diameter of the inhibition zone (DIZ) (Aspergillus niger): 0 mm
- diameter of the inhibition zone (DIZ) (Fusarium oxysporum): 0 mm
- diameter of the inhibition zone (DIZ) (Aspergillus flavus): 0 mm
- diameter of the inhibition zone (DIZ) (Geotrichum candidum): 0 mm
- diameter of the inhibition zone (DIZ) (Candida albicans): 0 mm
- diameter of the inhibition zone (DIZ) [1]: 0 mm
- diameter of the inhibition zone (DIZ) (Bacillus cereus): 11 mm
- diameter of the inhibition zone (DIZ) (Serratia marcescens): 0 mm
- diameter of the inhibition zone (DIZ) (Staphylococcus aureus): 0 mm
- diameter of the inhibition zone (DIZ) (Pseudomonas aeruginosa): 0 mm

SMILES: CCOC(=O)CSc1nc(NN)c2c(c1C#N)CCCC2
- diameter of the inhibition zone (DIZ) (Escherichia coli): 0 mm
- diameter of the inhibition zone (DIZ) (Micrococcus luteus): 0 mm
- diameter of the inhibition zone (DIZ) (Trichophyton rubrum): 0 mm
- diameter of the inhibition zone (DIZ) (Aspergillus niger): 0 mm
- diameter of the inhibition zone (DIZ) (Fusarium oxysporum): 0 mm
- diameter of the inhibition zone (DIZ) (Aspergillus flavus): 0 mm
- diameter of the inhibition zone (DIZ) (Geotrichum candidum): 0 mm
- diameter of the inhibition zone (DIZ) (Candida albicans): 0 mm
- diameter of the inhibition zone (DIZ) [1]: 0 mm
- diameter of the inhibition zone (DIZ) (Bacillus cereus): 8 mm
- diameter of the inhibition zone (DIZ) (Serratia marcescens): 0 mm
- diameter of the inhibition zone (DIZ) (Staphylococcus aureus): 8 mm
- diameter of the inhibition zone (DIZ) (Pseudomonas aeruginosa): 0 mm

SMILES: CC(=O)CSc1c(C#N)c2c(c3nncn13)CCCC2
- diameter of the inhibition zone (DIZ) (Escherichia coli): 8 mm
- diameter of the inhibition zone (DIZ) (Micrococcus luteus): 12 mm
- diameter of the inhibition zone (DIZ) (Trichophyton rubrum): 0 mm
- diameter of the inhibition zone (DIZ) (Aspergillus niger): 0 mm
- diameter of the inhibition zone (DIZ) (Fusarium oxysporum): 0 mm
- diameter of the inhibition zone (DIZ) (Aspergillus flavus): 0 mm
- diameter of the inhibition zone (DIZ) (Geotrichum candidum): 0 mm
- diameter of the inhibition zone (DIZ) (Candida albicans): 0 mm
- diameter of the inhibition zone (DIZ) [1]: 0 mm
- diameter of the inhibition zone (DIZ) (Bacillus cereus): 12 mm
- diameter of the inhibition zone (DIZ) (Serratia marcescens): 12 mm
- diameter of the inhibition zone (DIZ) (Staphylococcus aureus): 10 mm
- diameter of the inhibition zone (DIZ) (Pseudomonas aeruginosa): 0 mm

SMILES: CCOC(=O)CSc1nc(-n2nc(C)cc2C)c2c(c1C#N)CCCC2
- diameter of the inhibition zone (DIZ) (Escherichia coli): 10 mm
- diameter of the inhibition zone (DIZ) (Micrococcus luteus): 0 mm
- diameter of the inhibition zone (DIZ) (Trichophyton rubrum): 0 mm
- diameter of the inhibition zone (DIZ) (Aspergillus niger): 0 mm
- diameter of the inhibition zone (DIZ) (Fusarium oxysporum): 0 mm
- diameter of the inhibition zone (DIZ) (Aspergillus flavus): 0 mm
- diameter of the inhibition zone (DIZ) (Geotrichum candidum): 10 mm
- diameter of the inhibition zone (DIZ) (Candida albicans): 0 mm
- diameter of the inhibition zone (DIZ) [1]: 0 mm
- diameter of the inhibition zone (DIZ) (Bacillus cereus): 0 mm
- diameter of the inhibition zone (DIZ) (Serratia marcescens): 10 mm
- diameter of the inhibition zone (DIZ) (Staphylococcus aureus): 7 mm
- diameter of the inhibition zone (DIZ) (Pseudomonas aeruginosa): 0 mm

SMILES: Cc1cc(C)n(-c2nc(SCC(=O)c3ccccc3)c(C#N)c3c2CCCC3)n1
- diameter of the inhibition zone (DIZ) (Escherichia coli): 0 mm
- diameter of the inhibition zone (DIZ) (Micrococcus luteus): 0 mm
- diameter of the inhibition zone (DIZ) (Trichophyton rubrum): 0 mm
- diameter of the inhibition zone (DIZ) (Aspergillus niger): 0 mm
- diameter of the inhibition zone (DIZ) (Fusarium oxysporum): 0 mm
- diameter of the inhibition zone (DIZ) (Aspergillus flavus): 0 mm
- diameter of the inhibition zone (DIZ) (Geotrichum candidum): 0 mm
- diameter of the inhibition zone (DIZ) (Candida albicans): 0 mm
- diameter of the inhibition zone (DIZ) [1]: 0 mm
- diameter of the inhibition zone (DIZ) (Bacillus cereus): 0 mm
- diameter of the inhibition zone (DIZ) (Serratia marcescens): 0 mm
- diameter of the inhibition zone (DIZ) (Staphylococcus aureus): 10 mm
- diameter of the inhibition zone (DIZ) (Pseudomonas aeruginosa): 0 mm

SMILES: N#Cc1c2c(c3nncn3c1SCC(N)=O)CCCC2
- diameter of the inhibition zone (DIZ) (Escherichia coli): 12 mm
- diameter of the inhibition zone (DIZ) (Micrococcus luteus): 0 mm
- diameter of the inhibition zone (DIZ) (Trichophyton rubrum): 0 mm
- diameter of the inhibition zone (DIZ) (Aspergillus niger): 0 mm
- diameter of the inhibition zone (DIZ) (Fusarium oxysporum): 0 mm
- diameter of the inhibition zone (DIZ) (Aspergillus flavus): 0 mm
- diameter of the inhibition zone (DIZ) (Geotrichum candidum): 0 mm
- diameter of the inhibition zone (DIZ) (Candida albicans): 0 mm
- diameter of the inhibition zone (DIZ) [1]: 0 mm
- diameter of the inhibition zone (DIZ) (Bacillus cereus): 13 mm
- diameter of the inhibition zone (DIZ) (Serratia marcescens): 0 mm
- diameter of the inhibition zone (DIZ) (Staphylococcus aureus): 8 mm
- diameter of the inhibition zone (DIZ) (Pseudomonas aeruginosa): 0 mm

SMILES: N#CCSc1nc(NN)c2c(c1C#N)CCCC2
- diameter of the inhibition zone (DIZ) (Escherichia coli): 0 mm
- diameter of the inhibition zone (DIZ) (Micrococcus luteus): 0 mm
- diameter of the inhibition zone (DIZ) (Trichophyton rubrum): 0 mm
- diameter of the inhibition zone (DIZ) (Aspergillus niger): 0 mm
- diameter of the inhibition zone (DIZ) (Fusarium oxysporum): 0 mm
- diameter of the inhibition zone (DIZ) (Aspergillus flavus): 0 mm
- diameter of the inhibition zone (DIZ) (Geotrichum candidum): 0 mm
- diameter of the inhibition zone (DIZ) (Candida albicans): 10 mm
- diameter of the inhibition zone (DIZ) [1]: 0 mm
- diameter of the inhibition zone (DIZ) (Bacillus cereus): 0 mm
- diameter of the inhibition zone (DIZ) (Serratia marcescens): 10 mm
- diameter of the inhibition zone (DIZ) (Staphylococcus aureus): 8 mm
- diameter of the inhibition zone (DIZ) (Pseudomonas aeruginosa): 0 mm

SMILES: N#Cc1c(SCC(N)=O)nc(NN)c2c1CCCC2
- diameter of the inhibition zone (DIZ) (Escherichia coli): 11 mm
- diameter of the inhibition zone (DIZ) (Micrococcus luteus): 0 mm
- diameter of the inhibition zone (DIZ) (Trichophyton rubrum): 0 mm
- diameter of the inhibition zone (DIZ) (Aspergillus niger): 0 mm
- diameter of the inhibition zone (DIZ) (Fusarium oxysporum): 10 mm
- diameter of the inhibition zone (DIZ) (Aspergillus flavus): 0 mm
- diameter of the inhibition zone (DIZ) (Geotrichum candidum): 10 mm
- diameter of the inhibition zone (DIZ) (Candida albicans): 0 mm
- diameter of the inhibition zone (DIZ) [1]: 0 mm
- diameter of the inhibition zone (DIZ) (Bacillus cereus): 0 mm
- diameter of the inhibition zone (DIZ) (Serratia marcescens): 8 mm
- diameter of the inhibition zone (DIZ) (Staphylococcus aureus): 0 mm
- diameter of the inhibition zone (DIZ) (Pseudomonas aeruginosa): 0 mm

SMILES: CCOC(=O)c1sc2c(c1N)c1c(c3nncn32)CCCC1
- diameter of the inhibition zone (DIZ) (Escherichia coli): 11 mm
- diameter of the inhibition zone (DIZ) (Micrococcus luteus): 0 mm
- diameter of the inhibition zone (DIZ) (Trichophyton rubrum): 0 mm
- diameter of the inhibition zone (DIZ) (Aspergillus niger): 0 mm
- diameter of the inhibition zone (DIZ) (Fusarium oxysporum): 0 mm
- diameter of the inhibition zone (DIZ) (Aspergillus flavus): 8 mm
- diameter of the inhibition zone (DIZ) (Geotrichum candidum): 0 mm
- diameter of the inhibition zone (DIZ) (Candida albicans): 10 mm
- diameter of the inhibition zone (DIZ) [1]: 0 mm
- diameter of the inhibition zone (DIZ) (Bacillus cereus): 8 mm
- diameter of the inhibition zone (DIZ) (Serratia marcescens): 10 mm
- diameter of the inhibition zone (DIZ) (Staphylococcus aureus): 10 mm
- diameter of the inhibition zone (DIZ) (Pseudomonas aeruginosa): 0 mm

SMILES: Nc1c(C(=O)c2ccccc2)sc2c1c1c(c3nncn32)CCCC1
- diameter of the inhibition zone (DIZ) (Escherichia coli): 10 mm
- diameter of the inhibition zone (DIZ) (Micrococcus luteus): 11 mm
- diameter of the inhibition zone (DIZ) (Trichophyton rubrum): 0 mm
- diameter of the inhibition zone (DIZ) (Aspergillus niger): 13 mm
- diameter of the inhibition zone (DIZ) (Fusarium oxysporum): 0 mm
- diameter of the inhibition zone (DIZ) (Aspergillus flavus): 15 mm
- diameter of the inhibition zone (DIZ) (Geotrichum candidum): 8 mm
- diameter of the inhibition zone (DIZ) (Candida albicans): 11 mm
- diameter of the inhibition zone (DIZ) [1]: 8 mm
- diameter of the inhibition zone (DIZ) (Bacillus cereus): 0 mm
- diameter of the inhibition zone (DIZ) (Serratia marcescens): 0 mm
- diameter of the inhibition zone (DIZ) (Staphylococcus aureus): 0 mm
- diameter of the inhibition zone (DIZ) (Pseudomonas aeruginosa): 0 mm

SMILES: N#Cc1c2c(c(N3N=C(c4ccccc4)CC3=O)[nH]c1=S)CCCC2
- diameter of the inhibition zone (DIZ) (Escherichia coli): 13 mm
- diameter of the inhibition zone (DIZ) (Micrococcus luteus): 0 mm
- diameter of the inhibition zone (DIZ) (Trichophyton rubrum): 14 mm
- diameter of the inhibition zone (DIZ) (Aspergillus niger): 0 mm
- diameter of the inhibition zone (DIZ) (Fusarium oxysporum): 0 mm
- diameter of the inhibition zone (DIZ) (Aspergillus flavus): 0 mm
- diameter of the inhibition zone (DIZ) (Geotrichum candidum): 0 mm
- diameter of the inhibition zone (DIZ) (Candida albicans): 0 mm
- diameter of the inhibition zone (DIZ) [1]: 0 mm
- diameter of the inhibition zone (DIZ) (Bacillus cereus): 0 mm
- diameter of the inhibition zone (DIZ) (Serratia marcescens): 0 mm
- diameter of the inhibition zone (DIZ) (Staphylococcus aureus): 0 mm
- diameter of the inhibition zone (DIZ) (Pseudomonas aeruginosa): 0 mm
